Source: ChEMBL document CHEMBL4477170, “Tricyclic Acylphloroglucinols from Hypericum lanceolatum and Regioselective Synthesis of Selancins A and B” (J Nat Prod, 2016)
The source made the active and inactive calls. The rule behind the calls is not given here.

Tests used:
HT-29 = assay: Cytotoxicity against human HT-29 cells assessed as cell growth inhibition at 10 uM by XTT assay; assay type: functional, cell-based
Outline: (§1)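 Modified XTT assay on HT-29 colon and PC-3 prostate cancer cell lines, measuring growth inhibition; isolated compounds tested up to 10 μM.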

PC-3 = assay: Cytotoxicity against human PC3 cells assessed as cell growth inhibition at 10 uM by XTT assay; assay type: functional, cell-based; outline: as §1

For `CC(C)C(=O)c1c(O)c2c(c3c1OC(C)(C)C(O)C3)OC(C)(C)C=C2` (stereo not drawn), the “growth inhibition (GI)” value (HT-29) was “inactive” and the “growth inhibition (GI)” value (PC-3) was “inactive”.

For `CC(C)C(=O)c1c(O)c2c(c3c1OC(C)(C)C=C3)OC(C)(C)[C@@H](O)C2=O`, the “growth inhibition (GI)” value (HT-29) was “inactive” and the “growth inhibition (GI)” value (PC-3) was “inactive”.

For `CC[C@H](C)C(=O)c1c(O)c2c(c3c1OC(C)(C)C(O)C3)OC(C)(C)C=C2` (stereo partly drawn), the “growth inhibition (GI)” value (HT-29) was “inactive” and the “growth inhibition (GI)” value (PC-3) was “inactive”.

With `CC[C@H](C)C(=O)c1c(O)c2c(c3c1OC(C)(C)C=C3)OC(C)(C)[C@@H](O)C2=O` the “growth inhibition (GI)” value (HT-29) was “inactive” and the “growth inhibition (GI)” value (PC-3) was “inactive”.

With `CC(C)C(=O)c1c(O)c2c(c3c1OC(C)(C)C=C3)OC(C)(C)C=C2` the “growth inhibition (GI)” value (HT-29) was “inactive” and the “growth inhibition (GI)” value (PC-3) was “inactive”.

In the case of `CC(C)C(=O)c1c(O)c2c(c3c1OC(C)(C)C=C3)OC(C)(C)[C@H](O)[C@@H]2O` (relative stereo), the “growth inhibition (GI)” value (HT-29) is reported as “inactive” and the “growth inhibition (GI)” value (PC-3) is reported as “inactive”.

For `CC(C)=CCC/C(C)=C/COc1cc(O)c2c(c1)C(=O)c1cc(C)cc(O)c1C2=O`, the “growth inhibition (GI)” value (HT-29) was “inactive” and the “growth inhibition (GI)” value (PC-3) was “inactive”.

In the case of `CC[C@H](C)C(=O)c1c(O)c2c(c3c1OC(C)(C)C=C3)OC(C)(C)C=C2`, the “growth inhibition (GI)” value (HT-29) is reported as “inactive” and the “growth inhibition (GI)” value (PC-3) is reported as “inactive”.

In the case of `CC[C@H](C)C(=O)c1c(O)c2c(c3c1OC(C)(C)C=C3)OC(C)(C)[C@H](O)C2`, the “growth inhibition (GI)” value (HT-29) is reported as “inactive” and the “growth inhibition (GI)” value (PC-3) is reported as “inactive”.
